The results in this text go back to ChEMBL document CHEMBL4371029, “Design, synthesis and evaluation of N2,N4-diaminoquinazoline based inhibitors of phosphodiesterase type 5” (Bioorg Med Chem Lett, 2019).

Series [1] can be described thus: Inhibition of histone activated chicken PDE6 using [3H]cGMP as substrate measured after 10 mins by scintillation counting method. Also noted: species or system Gallus gallus. The gist of the method: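 Radioactive enzyme assay adapted from Sonnenburg et al. IC50 is the concentration giving 50% enzyme inhibition. Percent inhibition at the highest concentration tested is also recorded.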

Series [2] has as its target cGMP-specific 3',5'-cyclic phosphodiesterase (Rattus norvegicus, UniProt O54735). Nature of the series: Inhibition of rat lung PDE5 using [3H]cGMP as substrate measured after 10 mins by scintillation counting method.
Another series relates to Artery. Nature of the series: Vasorelaxant activity in Wistar rat endothelium intact pulmonary artery rings assessed as inhibition of phenylephrine-induced contraction. The series is classed as functional, tissue-based.
A short description of series [3]: Equilibrium solubility of the compound in pH 7.4 phosphate buffer saline at 1 mg sonicated for 1 hr followed by 6 hrs incubation by shake flask method. The class given is physicochemical. The note with it: phosphate buffered saline.
The nature of series [4]: Selectivity index, ratio of IC50 for human A549 cells to IC50 for rat lung PDE5.
The nature of series [5]: Selectivity index, ratio of IC50 for histone activated chicken PDE6 to IC50 for rat lung PDE5.
A further series has as its system A549. Nature of the series: Cytotoxicity against human A549 cells after 72 hrs by MTT assay. The series is classed as cell-based. The settings on record: A549, 72 h. In outline: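 A549 adenocarcinomic human alveolar basal epithelial cells (ATCC CCL-185). Viability read by MTT; result expressed as IC50.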

≈ marks a conversion by molar mass, not a printed value. Where only a bound is given, the exact number is not on record here.

Regarding `Clc1cnc(Nc2ccccc2)nc1NCc1ccccc1`, the IC50 in series [1] is 33500 nM; in series [2], more than 10000 nM.

In series [2], `Cc1cc(Nc2nc(Nc3cccc(S(N)(=O)=O)c3)nc3ccccc23)n[nH]1` registered an IC50 of 3710 nM.

For `NS(=O)(=O)c1ccc(Nc2nc(NCc3ccccc3)c3ccccc3n2)cc1`, in series [2], the IC50 came to 946 nM.

Regarding `O=C(Nc1ccccc1)Nc1ccc(Nc2nc(NCc3cccs3)c3ccccc3n2)cc1`, the IC50 in series [2] was 775 nM.

In turn, `COc1cc2nc(Nc3cccc(S(N)(=O)=O)c3)nc(NCc3cccs3)c2cc1OC` showed an IC50 in series [2] of 555 nM.

As to `CCCc1nn(C)c2c(=O)[nH]c(-c3cc(S(=O)(=O)N4CCN(C)CC4)ccc3OCC)nc12`, 13 nM corresponded to half-maximal inhibition in series [1] (IC50). The EC50 in the series with Artery is 140 nM.

With `NS(=O)(=O)c1cccc(Nc2nc(NCc3ccccc3)c3ccccc3n2)c1`, the IC50 is 332 nM in series [1], 72 nM in series [2] and 11200 nM with A549. Besides, the solubility (thermodynamic) at 6 h in series [3] worked out at 1370 µM (≈ 556 µg/mL). Further, the “Ratio IC50” value in series [4] worked out at 155; in series [5] it was 4.61. Besides, the EC50 in the series on Artery is 1630 nM.

The molecule `COc1cc2nc(Nc3cccc(S(N)(=O)=O)c3)nc(NCc3ccccc3)c2cc1OC` displayed an IC50 in series [2] of 218 nM.

Molecule `COc1cccc(CNc2nc(Nc3cccc(S(N)(=O)=O)c3)nc3cc(OC)c(OC)cc23)c1` had an IC50 in series [2] of 443 nM.

Take `NC(=O)c1ccc(Nc2nc(NCc3cccs3)c3ccccc3n2)cc1`: the IC50 in series [2] is 177 nM.

`CN(C)S(=O)(=O)c1ccc(Nc2nc(NCc3ccccc3)c3ccccc3n2)cc1`: the IC50 in series [2] is 1260 nM.

In the case of `COc1cccc(CNc2nc(Nc3cccc(S(N)(=O)=O)c3)nc3ccccc23)c1`, the IC50 in series [2] turned out to be 350 nM.

With `c1ccc(CNc2nc(Nc3ccccc3)nc3ccccc23)cc1`, the IC50 in series [1] stood at 890 nM; in series [2] it was 1380 nM; in the series with A549, 12300 nM. Besides, the thermodynamic solubility at 6 h in series [3] was determined as 410 µM (≈ 134 µg/mL). The results for the “Ratio IC50” value in series [4] and in series [5] were 9 and 0.65, respectively.

The molecule `NS(=O)(=O)c1ccc(Nc2nc(NCc3cccs3)c3ccccc3n2)cc1` gave an IC50 in series [2] of 224 nM.

Turning to `COc1cc2nc(Nc3cccc(S(N)(=O)=O)c3)nc(NCc3ccco3)c2cc1OC`, the IC50 in series [2] is 284 nM. This IC50 and that of the molecule before are within 1.5-fold of each other.

Turning to `NS(=O)(=O)c1cccc(Nc2nc(NCc3ccco3)c3ccccc3n2)c1`, the IC50 in series [1] turned out to be 190 nM; in series [2], 116 nM; in the series with A549, 26900 nM. Moreover, in series [3], the thermodynamic solubility at 6 h worked out at 380 µM (≈ 150 µg/mL). The “Ratio IC50” value was determined as 232 in series [4] and 1.64 in series [5].

As to `NS(=O)(=O)c1cccc(Nc2nc(NCc3cccs3)c3ccccc3n2)c1`, the IC50 in series [1] stood at 360 nM; in series [2] it was 89 nM; in the series with A549 it was 15000 nM. Also, the solubility (thermodynamic) at 6 h in series [3] turned out to be 340 µM (≈ 140 µg/mL). Also, the figures for the “Ratio IC50” value in series [4] and in series [5] were 169 and 4.04, respectively. For the same molecule, the EC50 with Artery was determined as 2280 nM.

Turning to `c1ccc(CNc2nc(Nc3ccc(N4CCOCC4)cc3)nc3ccccc23)cc1`, the results for the IC50 (in series [1]; in series [2]; in the series with A549) were 450 nM, 525 nM and 12100 nM, respectively. In series [3], this molecule yielded a solubility (thermodynamic) at 6 h of 600 µM (≈ 247 µg/mL). Besides, the entries for the “Ratio IC50” value in series [4] and in series [5] were 23 and 0.86, respectively.

With `c1csc(CNc2nc(Nc3ccc(N4CCOCC4)cc3)nc3ccccc23)c1`, the half-inhibitory concentration (IC50) in series [1] is 610 nM; in series [2] it was 514 nM; in the series with A549, 11400 nM. In series [3], this molecule displayed a thermodynamic solubility at 6 h of 480 µM (≈ 200 µg/mL). Further, the results for the “Ratio IC50” value in series [4] and in series [5] were 22 and 1.19, respectively.

Regarding `c1ccc(Nc2nc(NCc3cccs3)c3ccccc3n2)cc1`, in series [2], the midpoint of inhibition, the IC50, lay at 1440 nM.

The molecule `NC(=O)c1cccc(Nc2nc(NCc3cccs3)c3ccccc3n2)c1` registered an IC50 in series [2] of 290 nM.
